The source of these data is ChEMBL document CHEMBL2057078, “Synthesis and in vitro antiproliferative activity of new 11-aminoalkylamino-substituted 5H- and 6H-indolo[2,3-b]quinolines; structure-activity relationships of neocryptolepines and 6-methyl congeners” (Bioorg Med Chem, 2012).

One assay deals with MV4-11. Nature of the assay: Antiproliferative activity against human MV4-11 cells after 72 hrs by MTT assay. The format is functional, cell-based. The note with it: MV4-11, 72 h. An outline of the steps: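 Leukemia cells cultured in RPMI 1640 at 37 °C, 5% CO2. Plated at 1 × 10⁴ cells/well 24 h ahead, then 72 h with compound at 0.001–10 µg/mL. MTT (stock 5 mg/mL) added, formazan dissolved with a DMF/SDS lysing mixture for 24 h, OD read at 570 nm. IC50 vs untreated control; triplicates, 3–5 repeats.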
Background: Formazan colour is commonly taken as a measure of viable cells.

For assay [1], the system named is A549. Nature of the assay: Antiproliferative activity against human A549 cells after 72 hrs by SRB assay. The format is functional, cell-based. The note with it: A549, 72 h. The method in brief:
(§1)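 Cells grown in RPMI 1640+OptiMEM (50:50) with 2 mM L-glutamine and 5% FBS at 37 °C, 5% CO2. Plated at 1 × 10⁴ cells/well 24 h before treatment, then exposed 72 h to 0.001–10 µg/mL compound (from 1 mg/mL stock in DMSO/medium). TCA-fixed, stained with 0.4% SRB in 1% acetic acid, dye extracted with 10 mM Tris, read at 540 nm. IC50 vs untreated control; triplicates, 3–5 experiments.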

Another assay relates to HCT-116. The experiment in a line: Antiproliferative activity against human HCT116 cells after 72 hrs by SRB assay. The note with it: HCT-116, 72 h. The format is functional, cell-based. An outline of the steps: as §1
(In general: Sulforhodamine B stains cellular protein and so reports cell mass.)

Assay [2] concerns BALB/3T3. Nature of the assay: Antiproliferative activity against mouse BALB/3T3 cells after 72 hrs by SRB assay. The format is cell-based. The note with it: BALB/3T3, 72 h. An outline of the steps: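 Mouse fibroblasts kept in Dulbecco's medium with 2 mM L-glutamine, 1.0 mM sodium pyruvate and 10% FBS at 37 °C, 5% CO2. Seeded at 1 × 10⁴ cells/well a day before dosing, then 72 h exposure to 0.001–10 µg/mL. SRB staining after TCA fixation, Tris extraction, OD 540 nm. IC50 relative to untreated cells; triplicate wells, 3–5 independent runs.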

The test system of assay [3] is BALB/3T3. The experiment in a line: Selectivity ratio of IC50 for mouse BALB/3T3 cells to IC50 for human A549 cells.
For assay [4], the system named is BALB/3T3. The experiment in a line: Selectivity ratio of IC50 for mouse BALB/3T3 cells to IC50 for human HCT116 cells.
Assay [5] concerns A549. The experiment in a line: Selectivity ratio of IC50 for human A549 cells to IC50 for human HCT116 cells. It is filed as functional.
In another assay the test system is Nucleic Acid. The experiment in a line: Binding affinity to salmon fish sperm DNA assessed as hypochromic effect by UV-Vis absorption spectroscopic analysis at pH 7. It is filed as nucleic-acid assay. The note with it: Salmonidae. The method in brief: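 UV–vis absorption titration in pH 7.0 phosphate buffer with 2.5% DMSO at 20 °C, 1 cm quartz cuvette. Compound held at 50 µmol/L with DNA added from 0 to 1.0 µmol/L. Binding assessed from absorbance change using a 1/ΔA versus 1/[DNA] plot.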

Molecules are shown by their SMILES. Where a name gives a salt, the structure may show the parent alone. A value given as a limit tells only on which side of the number the result lay.

One may read the IC50 as the concentration needed to halve the response being measured. Read a low IC50 as higher potency. `Cn1c2nc3ccccc3c-2c(NCCCCN)c2cc(Br)ccc21`: the IC50 in the assay with MV4-11 came out at 91 nM; in the assay on A549 [1] it was 579 nM; with HCT-116, 209 nM; in the assay with BALB/3T3 [2], 742 nM. In addition, the “Ratio IC50” value with BALB/3T3 [3] and in the assay on BALB/3T3 [4] was 3 in each case.
For the molecule `COc1ccc2c(c1)c(NCCCCN)c1c3ccccc3nc-1n2C`, the half-maximal inhibitory concentration (IC50) in the assay on MV4-11 turned out to be 132 nM; in the assay on A549 [1], 674 nM; with HCT-116, 657 nM; in the assay on BALB/3T3 [2] it was 1620 nM.
As to `Cn1c2nc3ccccc3c-2c(NCCc2c[nH]c3ccccc23)c2ccccc21`, in the assay with MV4-11, the IC50 was found to be 871 nM.
Consider `CN1CCCN(c2c3c4ccccc4nc-3n(C)c3ccc(Cl)cc23)CC1`, for which the IC50 with MV4-11 came to 106 nM; in the assay on A549 [1], 7390 nM; in the assay with HCT-116 it was 1750 nM; with BALB/3T3 [2], 6410 nM. In addition, the “Ratio IC50” value with BALB/3T3 [4] and in the assay with A549 [5] was 4 each time.
As to `COc1ccc2c(c1)c(NCCCN)c1c3ccccc3nc-1n2C`, the IC50 came to 102 nM in the assay on MV4-11, 407 nM with A549 [1], 155 nM in the assay with HCT-116 and 978 nM in the assay with BALB/3T3 [2]. The “Ratio IC50” value in the assay with BALB/3T3 [3] and with BALB/3T3 [4] was 3 in each case.
On to `CN1CCCN(c2c3c4ccccc4nc-3n(C)c3ccc(Br)cc23)CC1`, for which the IC50 was found to be 737 nM in the assay on MV4-11, 4540 nM in the assay with A549 [1], 1160 nM in the assay on HCT-116 and 7600 nM with BALB/3T3 [2].
Take `COc1ccc2c(c1)c(NCCCO)c1c3ccccc3nc-1n2C`: the IC50 in the assay with MV4-11 stood at 135 nM; with A549 [1], 1010 nM; with HCT-116 it was 278 nM; in the assay on BALB/3T3 [2], 807 nM. Moreover, the “Ratio IC50” value in the assay with BALB/3T3 [4] and with A549 [5] was 4 in each case.
`COc1ccc2c(c1)c(Cl)c1c3ccccc3nc-1n2C` yielded an IC50 with MV4-11 of 1210 nM.
In the case of `Cn1c2nc3ccccc3c-2c(N2CCOCC2)c2ccccc21`, the IC50 was determined as 164 nM with MV4-11, 1510 nM with A549 [1], 1800 nM with HCT-116 and 1610 nM in the assay with BALB/3T3 [2].
Molecule `CCN(CC)CCCC(C)Nc1c2c3ccccc3nc-2n(C)c2ccc(Cl)cc12` (configuration not stated) displayed an IC50 in the assay with MV4-11 of 780 nM.
Same read-out and setting: for `CCN(CC)CCCC(C)Nc1c2c3ccccc3nc-2n(C)c2ccccc12` (configuration not stated) the value was 721 nM.
With `Cn1c2nc3ccccc3c-2c(NCCCN)c2cc(Br)ccc21`, the IC50 in the assay on MV4-11 is 12 nM; in the assay on A549 [1], 543 nM; with HCT-116, 274 nM; in the assay with BALB/3T3 [2] it was 869 nM. In addition, the “Ratio IC50” value with BALB/3T3 [3] and in the assay on BALB/3T3 [4] was 3 throughout. For the same molecule, the K in the assay with Nucleic Acid worked out at 2.93 ×10⁵ L/mol.
`Cn1c2nc3ccccc3c-2c(Cl)c2cc(Br)ccc21` yielded an IC50 in the assay on MV4-11 of 810 nM.
Regarding `Cn1c2ccccc2c2c(NCCN)c3cc(Cl)ccc3nc21`, the IC50 with MV4-11 is 456 nM; in the assay on A549 [1] it was 8280 nM; with HCT-116 it was 6990 nM; with BALB/3T3 [2], 10400 nM.
Take `COc1cccc2c1C(=O)c1c(O)c3c(c(O)c1C2=O)C[C@@](O)(C(=O)CO)C[C@@H]3O[C@H]1C[C@H](N)[C@H](O)[C@H](C)O1` [DOXORUBICIN HYDROCHLORIDE]: the IC50 in the assay with MV4-11 was determined as 6 nM; in the assay on A549 [1], 329 nM; with HCT-116 it was 390 nM; in the assay with BALB/3T3 [2] it was 1080 nM.
In turn, `Cn1c2nc3ccccc3c-2c(Cl)c2ccccc21` [11-CHLORONEOCRYPTOLEPINE] came in with an IC50 in the assay on MV4-11 of 1310 nM.
In the assay on MV4-11, `CN1CCCN(Cc2c3c4ccccc4nc-3n(C)c3ccc(Cl)cc23)CC1` had an IC50 of 3440 nM.
As for `Cn1c2nc3ccccc3c-2c(NCCCCN)c2cc(F)ccc21`, the half-maximal inhibitory concentration (IC50) is 95 nM in the assay on MV4-11, 785 nM in the assay with A549 [1], 178 nM in the assay with HCT-116 and 853 nM in the assay on BALB/3T3 [2]. The “Ratio IC50” value in the assay on BALB/3T3 [4] and with A549 [5] was 4 each time.
As for `Cn1c2ccccc2c2c(NCCCCN)c3cc(Cl)ccc3nc21`, the IC50 in the assay on MV4-11 came out at 669 nM; in the assay with A549 [1], 6090 nM; with HCT-116 it was 5500 nM; in the assay with BALB/3T3 [2] it was 9010 nM.
`CCN(CC)CCCC(C)Nc1c2c3ccccc3nc-2n(C)c2ccc(Br)cc12` (configuration not stated) yielded an IC50 in the assay with MV4-11 of 578 nM.
As for `Cn1c2ccccc2c2c(NCCCO)c3cc(Cl)ccc3nc21`, the IC50 in the assay with MV4-11 was found to be 6210 nM.
`Cn1c2nc3ccccc3c-2c(NCCCO)c2ccccc21`: the concentration for half-maximal inhibition (IC50) in the assay on MV4-11 is 170 nM; with A549 [1], 973 nM; with HCT-116, 714 nM; in the assay on BALB/3T3 [2], 635 nM.
On to `Cn1c2ccccc2c2c(NCCCN)c3cc(Cl)ccc3nc21`, for which the IC50 in the assay with MV4-11 worked out at 800 nM; in the assay with A549 [1] it was 7380 nM; in the assay with HCT-116 it was 4490 nM; in the assay with BALB/3T3 [2], 9800 nM. Further, the K in the assay on Nucleic Acid worked out at 3.28 ×10⁵ L/mol.
As to `CN1CCCN(c2c3c4ccccc4nc-3n(C)c3ccccc23)CC1`, in the assay with MV4-11, the IC50 stood at 7170 nM.
The molecule `Cn1c2nc3ccccc3c-2c(NCCc2c[nH]c3ccccc23)c2cc(Cl)ccc21` came in with an IC50 with MV4-11 of 447 nM.
As to `CN(C)CCCNCc1c2c3ccccc3nc-2n(C)c2ccc(Cl)cc12`, in the assay with MV4-11, the IC50 was 3460 nM.
Regarding `CN1CCCN(c2c3cc(Cl)ccc3nc3c2c2ccccc2n3C)CC1`, the IC50 was 773 nM in the assay with MV4-11, 11200 nM with A549 [1], 8000 nM in the assay on HCT-116 and > 25000 nM with BALB/3T3 [2].
`Cn1c2ccccc2c2c(NCCc3c[nH]c4ccccc34)c3cc(Cl)ccc3nc21` had an IC50 with MV4-11 of 18800 nM.
Same read-out and setting: for `Cn1c2ccccc2c2c(N3CCOCC3)c3cc(Cl)ccc3nc21` the value was > 25000 nM; for `CCN(CC)CCCC(C)Nc1c2cc(Cl)ccc2nc2c1c1ccccc1n2C` (configuration not stated), 5250 nM; for `Cn1c2nc3ccccc3c-2c(NCCCCN)c2cc(Cl)ccc21`, 680 nM.
For `Cn1c2nc3ccccc3c-2c(NCCCO)c2cc(Br)ccc21`, the concentration for half-maximal inhibition (IC50) was 703 nM with MV4-11, 1590 nM in the assay with A549 [1], 989 nM in the assay on HCT-116 and 1200 nM in the assay on BALB/3T3 [2].
Regarding `Cn1c2nc3ccccc3c-2c(NCCCN)c2ccccc21`, the half-inhibitory concentration (IC50) in the assay with MV4-11 came out at 66 nM; in the assay on A549 [1], 205 nM; with HCT-116, 302 nM; in the assay on BALB/3T3 [2] it was 884 nM. The “Ratio IC50” value with BALB/3T3 [3] and with BALB/3T3 [4] was 3 throughout.
With `Cn1c2nc3ccccc3c-2c(NCCCCN)c2ccccc21`, the IC50 in the assay with MV4-11 was determined as 100 nM; in the assay with A549 [1], 911 nM; with HCT-116, 669 nM; in the assay with BALB/3T3 [2] it was 936 nM.
Regarding `CN(C)CCNc1c2cc(Cl)ccc2nc2c1c1ccccc1n2C`, the IC50 in the assay with MV4-11 was 2830 nM.
Turning to `Cn1c2nc3ccccc3c-2c(NCCCO)c2cc(Cl)ccc21`, in the assay on MV4-11, half-maximal inhibition (IC50) was put at 530 nM.
As to `Cn1c2nc3ccccc3c-2c(NCCCN)c2cc(Cl)ccc21`, the IC50 was determined as 68 nM in the assay with MV4-11, 761 nM with A549 [1], 195 nM in the assay with HCT-116 and 401 nM with BALB/3T3 [2]. Further, the “Ratio IC50” value in the assay with BALB/3T3 [4] and in the assay on A549 [5] was 4 in each case.
